Assay outcomes from PubChem.
INS-1E_ATP_HTS: preserves ATP levels in cytokine-treated INS-1E cells | INS-1E cytokine-induced death, ATP luminescence, 48 h; normalised: neutral wells 0, positive control 100 | protection from cytokine-induced ATP loss, % at 10 µM | 0.1% of 20,000 active;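 active = mean replicate protection from cytokine-induced ATP loss at least 50% and at least 75% of replicates each reaching 50%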
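assay system = INS-1E rat insulinoma cells | amount = 8000 cells per well | medium = phenol-red-free RPMI with 5% fetal bovine serum | doses = one compound concentration, pin transfer | timing = 48 h cytokine plus compound treatment, 10 min reagent incubation | also added = IL-1β, TNF-α and IFN-γ cytokine mix | signal = CellTiter-Glo luminescence measuring cellular ATP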
A1_apoptosis_2: blocks A1, raising caspase activity; MEF A1-2A-BIM cells, caspase-Glo luminescence, 3 h; percent of clofoctol response, DMSO zero; caspase activation, % (no concentration beside the values); 24,000 tested, under 10 active; in the data active = caspase activation above about 5.9%
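System: mouse embryonic fibroblasts co-expressing A1 and BIM (A1-2A-BIM), primed for A1 dependence; amount: 2500 cells/well; doses: 50 nL pinned compound; schedule: cells settled overnight, compound exposure 3 h at 37 °C, 5% CO2; detection: Caspase-Glo 3/7 luminescence, 1 h at room temperature; read-out: Caspase-3/7 activation, seen as rise in luminescence signal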
T_cruzi_intra: intracellular Trypanosoma cruzi inhibition. intracellular Trypanosoma cruzi in host cells, plate reader. activity score (inhibition), % at 5.01 µM. 4.9% of 22,000 active. AID 651903; in the data active = activity score above about 55%;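 also: parasites and compound incubated about four days before reading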
Numbers stand for hits; - = inactive; . = no result shown. The full list was thinned out, with hits kept by preference.

SMILES INS-1E_ATP_HTS A1_apoptosis_2 T_cruzi_intra
O=C(O)c1ccc(/C=N/NC(=O)c2cccc(C(=O)NO)c2)cc1 - - -
O=C(N/N=C/c1cccnc1)c1ccccc1O . - .
C[C@H](CO)N1C[C@H](C)[C@H](CN(C)Cc2ccc(Oc3ccccc3)cc2)Oc2ccc(NC(=O)Nc3ccc(C(F)(F)F)cc3)cc2CC1=O - - 64
C[C@H](CO)N1C[C@H](C)[C@@H](CN(C)Cc2ccc(-c3ccccc3)cc2)Oc2c(NC(=O)c3ccncc3)cccc2C1=O - . 56.7
C[C@H](CO)N1C[C@H](C)[C@H](CN(C)Cc2ccc3c(c2)OCO3)Oc2c(NC(=O)c3nc4ccccc4s3)cccc2C1=O - - 77
C[C@H](CO)N1C[C@H](C)[C@H](CN(C)Cc2ccc(Oc3ccccc3)cc2)Oc2ccc(N(C)C)cc2CC1=O - . -
Cc1noc(C)c1S(=O)(=O)Nc1ccc2c(c1)CC(=O)N([C@H](C)CO)C[C@@H](C)[C@H](CN(C)Cc1ccc(Oc3ccccc3)cc1)O2 - . 69
COc1ccc(CN(C)C[C@@H]2Oc3ccc(NS(=O)(=O)c4ccc(C)cc4)cc3CC(=O)N([C@@H](C)CO)C[C@H]2C)cc1 . - .
O=C(N/N=C/c1cccnc1Br)c1ccccc1O - . -
Cc1ccc(S(=O)(=O)N(C)C[C@H]2Oc3ccc(NC(=O)Nc4cccc5ccccc45)cc3CC(=O)N([C@@H](C)CO)C[C@H]2C)cc1 - - 67
C[C@@H]1CN([C@@H](C)CO)C(=O)c2cccc(NC(=O)c3nc4ccccc4s3)c2O[C@@H]1CN(C)C(=O)Nc1ccc2c(c1)OCO2 - - -
C[C@H](CO)N1C[C@H](C)[C@@H](CN(C)C(=O)Nc2ccc(F)cc2)OCCCC[C@H](C)Oc2ccc(NC(=O)NC3CCCCC3)cc2C1=O . - .
C[C@@H]1CN([C@@H](C)CO)C(=O)Cc2cc(NS(=O)(=O)c3ccc(F)cc3)ccc2O[C@H]1CN(C)Cc1ccc(Oc2ccccc2)cc1 . - .
Cc1noc(C)c1S(=O)(=O)Nc1ccc2c(c1)C(=O)N([C@@H](C)CO)C[C@H](C)[C@@H](CN(C)Cc1ccc(-c3ccccc3)cc1)O2 - . -
C[C@H]1CN([C@@H](C)CO)C(=O)c2cc(NC(=O)Cc3cn(C)c4ccccc34)ccc2O[C@@H]1CN(C)Cc1ccc(-c2ccccc2)cc1 - - 75
COc1cc(/C=N/NC(=O)c2ccccc2O)ccc1O - . -
C[C@@H]1CN([C@H](C)CO)C(=O)Cc2cc(NC(=O)Cc3cn(C)c4ccccc34)ccc2O[C@@H]1CN(C)Cc1ccc(Cl)c(Cl)c1 - - 69
C[C@H](CO)N1C[C@H](C)[C@H](CN(C)CC2CCCCC2)Oc2c(NC(=O)c3ccncc3)cccc2C1=O - . -
C[C@H](CO)N1C[C@H](C)[C@@H](CN(C)Cc2ccc3c(c2)OCO3)Oc2c(NC(=O)Nc3ccc(C(F)(F)F)cc3)cccc2C1=O - . 83
COC(=O)CCCCCCC(=O)N/N=C/c1ccc([N+](=O)[O-])s1 - - 81
O=C(N/N=C/c1cc(Br)c(O)c(Br)c1)c1ccccc1O - . -
O=C(N/N=C/c1ccc(-c2cccc(Cl)c2)o1)c1ccccc1O - - -
C[C@@H]1CN([C@H](C)CO)C(=O)Cc2cc(NC(=O)Nc3ccc(C(F)(F)F)cc3)ccc2O[C@@H]1CN(C)Cc1ccncc1 - - 65
O=C(CCCCCC(=O)Nc1ccccc1O)N/N=C/c1ccc(Br)cc1 - . -
O=C(O)CCCCCC(=O)N/N=C/c1c(O)ccc2ccccc12 - - -
O=C(CCCCCCC(=O)Nc1ccccc1O)N/N=C/c1ccc(S(=O)(=O)O)o1 - - -
C[C@@H]1CCCCO[C@H](CN(C)CC2CCCCC2)[C@H](C)CN([C@H](C)CO)C(=O)c2cc(NC(=O)Nc3ccc(C(F)(F)F)cc3)ccc2O1 . - .
